High-throughput results as filed in PubChem.
AP complement: orthogonal test for alternative complement pathway inhibitors; Human serum alternative complement pathway, LPS-coated ELISA, C3 deposition; tested in compound mixtures; inhibition, % at 5 µM; hit rate 0.08% among 62,000; AID 1235;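 active means inhibition above 30% in each of the two pooled mixtures holding the compound, so the lower value exceeds 30%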
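Test system: human serum alternative complement pathway, C3 deposition on LPS-coated wells; also added: Plate-bound LPS; doses: 5 µM per compound in ten-compound mixtures; schedule: 1 h at 37 °C; detection: Anti-C3 ELISA, OD 450 nm; evaluation: percent inhibition of C3 deposition onto LPS; repeats: two pool placements per compound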
TNAP act mid DEA: activates human TNAP at intermediate phosphate acceptor concentration; P05186; purified TNAP, CDP-star luminescence, 100 mM DEA, 30 min; hits give high values; scale: 0 levamisole-inhibited, 1 vehicle-only enzyme; activation factor at 20 µM; 64,000 tested, under 10 active;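 active means activation factor of at least 2 at 20 µM, relative to controls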
RORA act: RORA (human) activation; CHO-K1 Gal4-RORA LBD luciferase reporter, luminescence; percent increase over mock-subtracted basal signal; AID 560; activation, % at 10 µM; hit rate 1.5% among 65,000;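 active means activation above the mean of all tested compounds plus 3 SD, cut at about 49% in these data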
E coli RNAP: Escherichia coli RNA polymerase inhibition | P0A8V2 | E. coli RNA polymerase, fluorescence transcription assay | inhibition, %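 (tested at 10 µM)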 | hit rate 0.2% among 62,000 | AID 559; in the data active means inhibition above about 20%
Target sequence (P0A8V2 whole entry, looked up): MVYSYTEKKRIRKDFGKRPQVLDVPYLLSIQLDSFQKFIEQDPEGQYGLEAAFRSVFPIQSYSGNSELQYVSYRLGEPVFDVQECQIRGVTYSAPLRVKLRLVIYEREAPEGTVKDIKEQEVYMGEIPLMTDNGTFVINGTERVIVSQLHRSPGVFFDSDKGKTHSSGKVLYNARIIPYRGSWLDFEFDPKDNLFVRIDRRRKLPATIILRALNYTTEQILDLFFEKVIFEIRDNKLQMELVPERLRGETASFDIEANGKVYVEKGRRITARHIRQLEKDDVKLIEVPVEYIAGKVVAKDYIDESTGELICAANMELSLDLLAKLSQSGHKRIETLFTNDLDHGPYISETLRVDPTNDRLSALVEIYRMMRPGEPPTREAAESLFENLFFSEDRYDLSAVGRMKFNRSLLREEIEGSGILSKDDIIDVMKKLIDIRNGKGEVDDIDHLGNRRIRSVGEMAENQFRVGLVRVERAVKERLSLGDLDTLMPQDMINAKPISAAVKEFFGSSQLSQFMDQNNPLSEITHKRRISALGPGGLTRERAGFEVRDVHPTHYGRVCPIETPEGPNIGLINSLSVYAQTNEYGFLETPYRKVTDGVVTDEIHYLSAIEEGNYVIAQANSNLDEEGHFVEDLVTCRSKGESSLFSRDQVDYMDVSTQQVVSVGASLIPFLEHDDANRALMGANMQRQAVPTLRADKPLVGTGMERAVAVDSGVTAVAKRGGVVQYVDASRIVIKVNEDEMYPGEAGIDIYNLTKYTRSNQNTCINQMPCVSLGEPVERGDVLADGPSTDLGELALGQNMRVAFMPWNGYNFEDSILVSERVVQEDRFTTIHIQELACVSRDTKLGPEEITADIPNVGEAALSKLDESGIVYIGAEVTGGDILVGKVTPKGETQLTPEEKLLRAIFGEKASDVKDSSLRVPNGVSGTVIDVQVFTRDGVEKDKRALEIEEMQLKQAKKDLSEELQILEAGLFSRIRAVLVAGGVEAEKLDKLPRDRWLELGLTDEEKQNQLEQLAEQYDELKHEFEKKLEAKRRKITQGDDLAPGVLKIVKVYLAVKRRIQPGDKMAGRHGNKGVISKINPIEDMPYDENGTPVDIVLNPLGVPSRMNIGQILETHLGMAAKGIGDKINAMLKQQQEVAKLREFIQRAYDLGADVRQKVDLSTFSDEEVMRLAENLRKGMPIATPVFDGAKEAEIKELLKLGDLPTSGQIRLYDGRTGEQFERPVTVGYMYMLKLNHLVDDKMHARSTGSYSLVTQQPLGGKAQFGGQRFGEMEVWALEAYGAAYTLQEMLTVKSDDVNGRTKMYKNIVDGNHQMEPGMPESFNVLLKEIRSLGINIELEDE
SF-1 act: activators of human nuclear receptor SF-1; activation, % at 10 µM; hit rate 1.9% among 65,000; CHO-K1 Gal4-SF-1 LBD luciferase reporter; % increase over DMSO SF-1-specific signal; Q13285;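 active means activation above the mean activation of all tested compounds plus 3 SD, cut at about 50% in these data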
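Test system: transient Gal4-SF-1 LBD reporter, CHO-K1; Amount: 4,000 CHO-K1 cells per well; Doses: 10 µM only; Timing: compound exposure 20 h at 37 °C; Signal: luciferase light emission; Read-out basis: percent activation relative to DMSO median and mock-transfected background; Control set: DMSO negative control and −SF1 background wells; Replicates: one test per compound.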
MT1-MMP txn act: MT1-MMP promoter transcription activation; activation factor at 10 µM; HT1080 MT1-MMP promoter luciferase reporter, luminescence, overnight; hits give high values; hit rate 0.16% among 86,000;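 active means activation factor of at least 2 for MT1-MMP transcription at 10 µM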
Of the large screens only hits and unclear results are named; the others gave an inactive call. The list is not random: actives were taken first. Their share in the collection is about 2.2%.

O=C(c1cccs1)N1CCn2c1nc1ccccc12	SF-1 act 53.2
CCOC(=O)c1[nH]c(C)c(C(=O)Nc2ccc(Cl)cc2)c1C	none
CC(Sc1nc2ccccc2[nH]1)C(=O)O (stereo not drawn)	none (no result: AP complement, TNAP act mid DEA, RORA act, E coli RNAP, SF-1 act)
O=C(Nc1ccon1)c1cc2c(s1)CCCCCC2	SF-1 act 82.1
O=C(O)c1cccc(COc2ccccc2Cl)c1	none
CC(=O)Nc1nc(COc2ccccc2)cs1	RORA act 51
CCCc1n[nH]c2c1C(=O)C(C(=O)OC)C(C)(C)C2 (stereo not drawn)	none
O=C(CN1C(=O)c2ccccc2C1=O)Nc1ccc(-c2nc3ccccc3o2)cc1	none
O=C(COc1ccc(Cl)cc1Cl)NC1CCSC1=O (stereo not drawn)	SF-1 act 57.9
CCOC(=O)c1cnc(SCC(=O)Nc2nc(C)c(C)s2)nc1N	none
Cc1ccc(-c2nc(Nc3ccccc3)n[nH]2)cc1	RORA act 63.1, SF-1 act 64.5
CCc1nnc(NC(=O)c2cc3c(s2)CCCCC3)s1	SF-1 act 73.5
CCN(Cc1ccncc1)C(=O)C1CCN(S(=O)(=O)c2cccs2)CC1	none (no result: AP complement, TNAP act mid DEA, RORA act, E coli RNAP, SF-1 act)
CCn1c(SCc2nc3ccccc3s2)nc2cc(S(=O)(=O)N3CCOCC3)ccc21	SF-1 act 63.3
CCOC(=O)c1c(C)[nH]c(C(=O)COC(=O)C2CC2C)c1C (stereo not drawn)	SF-1 act 53.5
C=CCn1c(C)cc(C(=O)CSc2nnc(NCc3ccccc3)s2)c1C	SF-1 act 59.0
COc1ccc(-c2noc(CCC(=O)Nc3nc4ccccc4s3)n2)cc1	none
COC(=O)c1ccc(C(/C=C/[C@@H](C)CO)NC(=O)OCc2ccccc2)cc1 (stereo partly drawn)	none (no result: AP complement, TNAP act mid DEA, RORA act, E coli RNAP, SF-1 act)
COc1ccc2cc(CN(CC3COCCO3)S(=O)(=O)c3ccc(Cl)cc3)c(=O)[nH]c2c1 (stereo not drawn)	none
CCCCNC(=O)c1cn(C)c2ccc(S(=O)(=O)N3CCOCC3)cc2c1=O	none
O=C(CSc1nc2ccccc2[nH]1)N1CCCCC1	RORA act 52.1
COc1cccc(C(=O)Nc2cccc(-c3nnc(-c4ccccc4)o3)c2)c1	SF-1 act 92
O=C(Nc1ccc2c(c1)ncn2-c1ccccc1)c1ccco1	RORA act 52
CCC1C(=O)n2nc(-c3ccccc3)cc2N=C1C (stereo not drawn)	SF-1 act 91
O=C(Nc1ccc(Cl)cc1)c1ccc2c(c1)OCO2	none
Cc1ccc2c(c1)SC1=NC(c3ccccc3)(C(F)(F)F)NC(=O)N12 (stereo not drawn)	none (no result: AP complement, TNAP act mid DEA, RORA act, E coli RNAP, SF-1 act)
c1ccc(-c2csc(Nc3cccnc3)n2)nc1	SF-1 act 56.6
O=C(CCCNS(=O)(=O)c1cccs1)N1CCN(c2cccc(Cl)c2)CC1	E coli RNAP 43
COc1ccc2oc(=O)c(-c3nnc(NCc4ccco4)s3)cc2c1	RORA act 80.2, SF-1 act 80.8
CCC1=C(C)N(CCCC(=O)O)C(=O)NC1c1cccc(Cl)c1Cl (stereo not drawn)	none (no result: AP complement, TNAP act mid DEA, RORA act, E coli RNAP, SF-1 act)
CCOC(=O)N1CCC(NC(=O)C(NC(=O)C2CCC(C)CC2)C(C)CC)CC1 (stereo not drawn)	none (no result: AP complement, TNAP act mid DEA, RORA act, E coli RNAP, SF-1 act)
Cn1c(C(=O)NCc2cccs2)cc2oc3ccccc3c21	RORA act 59.6, SF-1 act 54.5
COc1ccc(OCc2nc3ccccc3[nH]2)cc1	none (no result: AP complement, TNAP act mid DEA, RORA act, E coli RNAP, SF-1 act)
O=C(Nc1ccc(F)c(F)c1)c1ccc2c(c1)OCO2	SF-1 act 66.2
CC(=NC1CCCCC1)C1=C(O)c2ccccc2C1=O	RORA act 88 (no result: AP complement, E coli RNAP)
Cc1c(NC(=O)C2(C)CCCCC2)c(=O)n(-c2ccccc2)n1C	none
Cc1cc(C(=O)CSc2nc3ccccc3[nH]2)c(C)n1C	RORA act 59.3, SF-1 act 61.0
CCOC(=O)C1=C(C)N(CCCC(=O)O)C(=O)NC1c1ccccc1OC(=O)c1cccc(I)c1 (stereo not drawn)	none (no result: AP complement, TNAP act mid DEA, RORA act, E coli RNAP, SF-1 act)
O=C1CC(c2ccco2)Sc2nc3ccccc3n21 (stereo not drawn)	none
COc1ccc(CCN2C(=O)CC(N3CCN(c4ccccn4)CC3)C2=O)cc1OC (stereo not drawn)	AP complement 33
Cc1nc2ccccc2c(=O)n1/N=C/c1ccc(N(C)C)cc1	none
O=C(NCc1ccco1)c1cc2c(s1)CCCCC2	SF-1 act 70.3
COc1ccc(CC(=O)NCc2cccs2)cc1OC	none (no result: AP complement, TNAP act mid DEA, RORA act, E coli RNAP, SF-1 act)
c1ccc(-c2nc3ccccc3s2)nc1	SF-1 act 59.9
O=C(Nc1ccc2c(c1)OCO2)c1ccc(Cl)s1	none (no result: AP complement, TNAP act mid DEA, RORA act, E coli RNAP, SF-1 act)
O=C(CSc1nnc(-c2cccs2)o1)c1cccs1	SF-1 act 97.6
C=CCn1c(C)cc(C(=O)COc2nncc3ccccc23)c1C	RORA act 79.6
O=C(CSc1nnc(-c2cccnc2)o1)Oc1ccccc1	none
OC1CN=C2C=CC=CN2C1 (stereo not drawn)	none
O=C(CSc1nc2c(c(=O)n1-c1ccc(Cl)cc1)SCC2)Nc1ccc2c(c1)OCCO2	none
CCCNC(=O)c1noc2c1CCc1ccccc1-2	none
CC(=O)N=C(N)Sc1nc2ccccc2[nH]1	SF-1 act 98.2 (no result: AP complement)
Cn1cccc1CNC(=O)Nc1ccccc1	none (no result: AP complement, TNAP act mid DEA, RORA act, E coli RNAP, SF-1 act)
CC(=O)Nc1nc(COc2ccc3ccccc3c2)cs1	none (no result: AP complement, TNAP act mid DEA, RORA act, E coli RNAP, SF-1 act)
c1cnc2c(OCc3nc4ccccc4[nH]3)cccc2c1	RORA act 82, SF-1 act 65
CC1(C)Cc2nc3sc4c(=O)[nH]cnc4c3cc2CS1	SF-1 act 62.9
C=CCn1cnc2c(c1=O)c1nc3ccccc3nc1n2-c1ccc(Cl)cc1	none (no result: AP complement)
CS(=O)(=O)N(CC(=O)N1CCCCC1)c1sc2c(c1C#N)CCCC2	none
CC(C)CC1N=C2c3ccccc3N=C(SCc3cc(=O)n4ccccc4n3)N2C1=O (stereo not drawn)	none
[O-]/C(=C(\C(=S)Nc1cccc2ccccc12)[n+]1ccccc1)c1ccc2c(c1)OCCO2	none (no result: AP complement, TNAP act mid DEA, RORA act, E coli RNAP, SF-1 act)
c1ccc(-n2ncc3c(NCc4cccnc4)ncnc32)cc1	RORA act 51.5
CCOc1cccc2cc(-c3nnc(NCc4ccco4)s3)c(=O)oc12	none
O=C(CCN1C(=O)c2ccccc2C1=O)Nc1ccc(-c2nc3ccccc3o2)cc1	RORA act 50, SF-1 act 53
Cc1cc(C)nc(Nc2nc3ccccc3[nH]2)n1	none
O=C(Cc1ccccc1F)Nc1nc(-c2cccs2)cs1	none
CC(=O)Nc1cccc(-c2nnc(-c3ccccc3)o2)c1	SF-1 act 51
C=CCn1c(C)cc(C(=O)CSc2nc3ccccc3c(=O)[nH]2)c1C	SF-1 act 111.9
c1ccc(COc2ccc(OCCn3cncn3)cc2)cc1	SF-1 act 54.8
O=C(CCNS(=O)(=O)c1cccs1)N1CCCCCC1	SF-1 act 60
O=C(Nc1ccc2c(c1)OCO2)c1c(F)c(F)c(F)c(F)c1F	none
